From ChEMBL document CHEMBL1131415, “Structure-activity relationships for antiplasmodial activity among 7-substituted 4-aminoquinolines” (J Med Chem, 1998) come the findings set out here.

What all share (assay type): functional, organism-based
For test [1], the system named is Plasmodium falciparum. Kind of test: In vitro antiplasmodial activity against chloroquine-sensitive Plasmodium falciparum Haiti 135. Summed up: (§1)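 Cloned P. falciparum (chloroquine-susceptible Haiti-13524 or chloroquine-resistant Indochina I), synchronous early ring stage, 2% red cell suspension at 0.2% parasitemia. Exposed to varying AQ concentrations 48 h, then same concentrations plus 0.5 µCi 3H-hypoxanthine for additional 18 h. IC50 from linear regression of percent inhibition of 3H-hypoxanthine accumulation vs log concentration; triplicate determinations, chloroquine control.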

Test [2] has as its system Plasmodium falciparum. Kind of test: In vitro antiplasmodial activity against chloroquine-resistant Plasmodium falciparum Indochina I. Summed up:
as §1

The test system of test [3] is Plasmodium falciparum. Put plainly: In vitro anti-plasmodial activity against chloroquine-resistant Plasmodium falciparum Indochina I. Put shortly: as §1

Take `CCN(CC)CCNc1ccnc2cc(C(F)(F)F)ccc12`: the IC50 in the test with Plasmodium falciparum [1] was determined as 30 nM; in the test on Plasmodium falciparum [2], 41 nM.
On the same counts, the results for `CCN(CC)CCNc1ccnc2cc(Br)ccc12` are 7 nM and 7 nM.
For `CCN(CC)CCNc1ccnc2cc(F)ccc12`, the 50% inhibitory concentration (IC50) in the test with Plasmodium falciparum [1] amounted to 35 nM; with Plasmodium falciparum [2] it was 60 nM.
For `CCN(CC)CCNc1ccnc2cc(OC)ccc12`, the results for the concentration for half-maximal inhibition (IC50) with Plasmodium falciparum [1] and with Plasmodium falciparum [2] were 48 nM and 155 nM, respectively.
As to `CCN(CC)CC(C)Nc1ccnc2cc(Cl)ccc12` (stereo not drawn), the IC50 with Plasmodium falciparum [1] came out at 8 nM; with Plasmodium falciparum [2] it was 10 nM.
Turning to `CCN(CC)CCCCCCCCCCNc1ccnc2cc(OC)ccc12`, the concentration for half-maximal inhibition (IC50) with Plasmodium falciparum [1] was determined as 10 nM; in the test with Plasmodium falciparum [3] it was 170 nM.
Turning to `CCN(CC)CCCCCCCCCCCCNc1ccnc2cc(I)ccc12`, the IC50 in the test with Plasmodium falciparum [1] turned out to be 10 nM; with Plasmodium falciparum [3], 20 nM.
Turning to `CCN(CC)CCCNc1ccnc2cc(Cl)ccc12`, the concentration for half-maximal inhibition (IC50) with Plasmodium falciparum [1] was 5 nM; with Plasmodium falciparum [2], 6 nM.
Turning to `CCN(CC)CCCC(C)Nc1ccnc2cc(OC)ccc12` (stereo not drawn), the IC50 was 55 nM in the test with Plasmodium falciparum [1] and 3000 nM in the test with Plasmodium falciparum [2].
Consider `CCN(CC)CC(C)Nc1ccnc2cc(Br)ccc12` (stereo not drawn), for which the IC50 with Plasmodium falciparum [1] came to 11 nM; in the test on Plasmodium falciparum [2], 12 nM.
As to `CCN(CC)CCCC(C)Nc1ccnc2cc(C(F)(F)F)ccc12` (stereo not drawn), the values for the IC50 with Plasmodium falciparum [1] and in the test on Plasmodium falciparum [2] were 16 nM and 45 nM, respectively.
For the compound `CCN(CC)CC(C)Nc1ccnc2cc(C(F)(F)F)ccc12` (stereo not drawn), the IC50 in the test with Plasmodium falciparum [1] and with Plasmodium falciparum [2] was 50 nM each time.
Turning to `CCN(CC)CC(C)Nc1ccnc2cc(F)ccc12` (stereo not drawn), the half-inhibitory concentration (IC50) was 30 nM with Plasmodium falciparum [1] and 60 nM with Plasmodium falciparum [2].
For the compound `CCN(CC)CCCCCCCCCCNc1ccnc2cc(Br)ccc12`, the results for the 50% inhibitory concentration (IC50) in the test on Plasmodium falciparum [1] and with Plasmodium falciparum [3] were 6 nM and 17 nM, respectively.
For the compound `CCN(CC)CCCNc1ccnc2cc(F)ccc12`, the IC50 with Plasmodium falciparum [1] turned out to be 23 nM; with Plasmodium falciparum [2], 120 nM.
Turning to `CCN(CC)CCCCCCCCCCCCNc1ccnc2cc(OC)ccc12`, the results for the IC50 in the test with Plasmodium falciparum [1] and with Plasmodium falciparum [3] were 17 nM and 90 nM, respectively.
As for `CCN(CC)CCCCCCCCCCNc1ccnc2cc(Cl)ccc12`, the values for the 50% inhibitory concentration (IC50) in the test on Plasmodium falciparum [1] and in the test with Plasmodium falciparum [3] were 6 nM and 13 nM, respectively.
Regarding `CCN(CC)CCCC(C)Nc1ccnc2cc(I)ccc12` (stereo not drawn), the IC50 amounted to 4 nM in the test with Plasmodium falciparum [1] and 35 nM in the test on Plasmodium falciparum [2].
With `CCN(CC)CC(C)Nc1ccnc2cc(I)ccc12` (stereo not drawn), the IC50 in the test on Plasmodium falciparum [1] and with Plasmodium falciparum [2] was 7 nM in each case.
In the case of `CCN(CC)CCCCCNc1ccnc2cc(Cl)ccc12`, the 50% inhibitory concentration (IC50) in the test on Plasmodium falciparum [1] worked out at 6 nM; in the test on Plasmodium falciparum [2], 58 nM.
On to `CCN(CC)CCCCCCCCCCNc1ccnc2cc(I)ccc12`, for which the results for the half-maximal inhibitory concentration (IC50) with Plasmodium falciparum [1] and in the test with Plasmodium falciparum [3] were 6 nM and 16 nM, respectively.
`CCN(CC)CCCNc1ccnc2cc(OC)ccc12`: the concentration for half-maximal inhibition (IC50) with Plasmodium falciparum [1] was found to be 150 nM; in the test with Plasmodium falciparum [2], 900 nM.
For the compound `CCN(CC)CCCCCCCCCCCCNc1ccnc2cc(F)ccc12`, the IC50 with Plasmodium falciparum [1] is 8 nM; in the test with Plasmodium falciparum [3] it was 25 nM.
In the case of `CCN(CC)CCCCCCNc1ccnc2cc(Cl)ccc12`, the IC50 in the test with Plasmodium falciparum [1] worked out at 5 nM; in the test on Plasmodium falciparum [2], 56 nM.
As to `CCN(CC)CCCCCCCCCCCCNc1ccnc2cc(C(F)(F)F)ccc12`, the concentration for half-maximal inhibition (IC50) in the test on Plasmodium falciparum [1] was 5 nM; in the test with Plasmodium falciparum [3] it was 25 nM.
Take `CCN(CC)CCCNc1ccnc2cc(C(F)(F)F)ccc12`: the 50% inhibitory concentration (IC50) amounted to 15 nM in the test on Plasmodium falciparum [1] and 18 nM in the test with Plasmodium falciparum [2].
As to `CCN(CC)CCCNc1ccnc2cc(Br)ccc12`, the results for the IC50 in the test on Plasmodium falciparum [1] and with Plasmodium falciparum [2] were 4 nM and 6 nM, respectively.
The matching figures for `CCN(CC)CCNc1ccnc2cc(Cl)ccc12`: 7 nM and 5 nM.
The matching figures for `CCN(CC)CCNc1ccnc2cc(I)ccc12`: 6 nM and 6 nM.
On to `CCN(CC)CCCCCCCCCCNc1ccnc2cc(F)ccc12`, for which the results for the IC50 with Plasmodium falciparum [1] and with Plasmodium falciparum [3] were 7 nM and 40 nM, respectively.
As for `CCN(CC)CCCCCCCCNc1ccnc2cc(Cl)ccc12`, the 50% inhibitory concentration (IC50) in the test on Plasmodium falciparum [1] was determined as 4 nM; in the test with Plasmodium falciparum [3], 41 nM.
As to `CCN(CC)CCCC(C)Nc1ccnc2cc(F)ccc12` (stereo not drawn), the IC50 in the test on Plasmodium falciparum [1] is 20 nM; with Plasmodium falciparum [2] it was 500 nM.
In the case of `CCN(CC)CCCCCCCCCCCCNc1ccnc2cc(Br)ccc12`, the concentration for half-maximal inhibition (IC50) in the test on Plasmodium falciparum [1] stood at 8 nM; in the test with Plasmodium falciparum [3], 18 nM.
For the compound `CCN(CC)CCCC(C)Nc1ccnc2cc(Br)ccc12` (stereo not drawn), the IC50 was determined as 5 nM in the test on Plasmodium falciparum [1] and 90 nM in the test on Plasmodium falciparum [2].
As to `CCN(CC)CCCNc1ccnc2cc(I)ccc12`, the values for the IC50 with Plasmodium falciparum [1] and in the test on Plasmodium falciparum [2] were 3 nM and 4 nM, respectively.
Regarding `CCN(CC)CCCCNc1ccnc2cc(Cl)ccc12`, the IC50 in the test with Plasmodium falciparum [1] stood at 5 nM; in the test with Plasmodium falciparum [2] it was 51 nM.
In the case of `CCN(CC)CCCCCCCCCCNc1ccnc2cc(C(F)(F)F)ccc12`, the concentration for half-maximal inhibition (IC50) came to 10 nM in the test on Plasmodium falciparum [1] and 20 nM with Plasmodium falciparum [3].
As to `CCN(CC)CCCCCCCCCCCCNc1ccnc2cc(Cl)ccc12`, the half-maximal inhibitory concentration (IC50) in the test on Plasmodium falciparum [1] was 13 nM; with Plasmodium falciparum [3] it was 11 nM.
In the case of `CCN(CC)CC(C)Nc1ccnc2cc(OC)ccc12` (stereo not drawn), the half-inhibitory concentration (IC50) in the test with Plasmodium falciparum [1] was found to be 94 nM; with Plasmodium falciparum [2], 180 nM.

By IC50 is commonly meant the concentration that inhibits the measured activity by half.
